Here are results for three compounds from article PMC7729387 (Journal of Antimicrobial Chemotherapy, 2020).

Structures are written as SMILES. Converted amounts (≈) assume the structure as drawn. Like-named read-outs stand apart in the source and are kept apart here.

Data set [1] has as its system A/WSN/33 (H1N1) strain. It counts as in vivo, influenza A(H1N1) virus (BALB/c mice).
The subject of data set [2] is A/WSN/33 (H1N1) strain. Description: PK/PD analysis, linear model. It counts as in vivo, influenza A(H1N1) virus (BALB/c mice). To be noted: y = virus titre (log10 TCID50/mL).
Data set [3] in a line: PK of baloxavir acid after oral baloxavir marboxil in A/WSN/33-infected mice. It counts as in vivo, BALB/c mice. The essentials:
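A/WSN/33-infected BALB/c mice each received a single oral dose of the prodrug at 0.5, 1.5, 5, 15 or 50 mg/kg. Blood was taken at 0.5–12 h, three mice per dose per timepoint. Plasma active acid and prodrug were measured by LC-MS/MS.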

The nature of data set [4]: PK of baloxavir acid after subcutaneous baloxavir acid in A/WSN/33-infected mice. It counts as in vivo, BALB/c mice. To be noted: sc baloxavir acid 0.125, 0.5, 2 and 8 mg/kg.
For data set [5], the system named is A/WSN/33 (H1N1) strain. Description: PK/PD analysis, sigmoid Emax model. It counts as in vivo, influenza A(H1N1) virus (BALB/c mice). To be noted: for E max (estimate) / E 0 (estimate): y = virus titre (log10 TCID50/mL). The essentials: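 A/WSN/33-infected BALB/c mice were dosed subcutaneously from day 5 at 0.0625–8 mg/kg q24h, q12h or q6h for 1 day, five per group, in Tween 80/copolymer carbonate vehicle at pH ~9. Lung titres were read 24 h later by MDCK TCID50. PK parameters came from mean plasma levels after single 0.125–8 mg/kg doses, scaled for 0.0625–4 mg/kg. A sigmoid Emax model was fitted to individual-mouse titres and judged by adjusted R².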

The subject of data set [6] is type A and type B virus strains. To be noted: cited from earlier work.
The test system is the same in data set [7]. To be noted: plaque-reduction assay; cited from earlier work.
For data set [8] the following is noted: humans; single-dose oral baloxavir marboxil; cited from earlier work.
The test system of another data set is B/Hong Kong/5/72. It counts as in vivo, influenza type B virus (BALB/c mice). To be noted: oral 15 mg/kg twice daily.
Another data set deals with A/Hong Kong/8/68 (H3N2). It counts as in vivo, influenza A(H3N2) virus (BALB/c mice). Conditions: oral 15 mg/kg twice daily.
The test system of data set [9] is A/Osaka/129/2009 (H1N1pdm09). Set-up: species or system influenza A(H1N1)pdm09 virus (BALB/c mice). Conditions: mouse, in vivo, po, 5 mg/kg.
The subject of another data set is influenza A virus. Conditions: 10 mg/kg, q24h daily, nude mice; cited from earlier work.
The test system of a further data set is influenza virus. To be noted: cited from earlier work.
Setting [10] is: BXA in plasma, oral BXM 0.5 mg/kg.
Setting [11] is: BXA in plasma, oral BXM 1.5 mg/kg.
[12] abbreviates: BXA in plasma, oral BXM 5 mg/kg.
[13] abbreviates: BXA in plasma, oral BXM 15 mg/kg.
The mark [14] stands for this setting: BXA in plasma, oral BXM 50 mg/kg.
The mark [15] stands for this setting: […], 24 h after initial dosing, 15 mg/kg.
Setting [16] is: 24 h after single-dose oral treatment, patients with uncomplicated influenza, ref Phase 3 baloxavir marboxil studies.

For `O=C1c2c(O)c(=O)ccn2N([C@@H]2c3ccccc3SCc3c2ccc(F)c3F)[C@@H]2COCCN12` [baloxavir acid], the “virus titres versus vehicle or oseltamivir phosphate 5 eq mg/kg, q12h” value with A/WSN/33 (H1N1) strain [1] ([…], 24 h post-treatment initiation, all groups) is recorded as “numerically lower”. The “E 0 (estimate)” value in the data set on A/WSN/33 (H1N1) strain [2] (x = T >2 (h)) is reported as 5.141; in the data set on A/WSN/33 (H1N1) strain [2] (x = T >10 (h)), 4.095; in the data set on A/WSN/33 (H1N1) strain [2] (x = T >50 (h)) it was 3.569; in the data set on A/WSN/33 (H1N1) strain [5] (x = C 24 (ng/mL)), 3.928; in the data set on A/WSN/33 (H1N1) strain [5] (x = C max (ng/mL)), 3.806; with A/WSN/33 (H1N1) strain [5] (x = C τ (ng/mL)), 3.958. The “E 0 (estimate)” value in the data set on A/WSN/33 (H1N1) strain [5] (x = T >50 (h)) is on record as 3.588. Also, in data set [3] (BXA in plasma after oral baloxavir marboxil 0.5–50 mg/kg), the “plasma exposure versus dose” value was “increased dose proportionally up to 15 mg/kg”. The “AUC0–12” value is given as 22.0 ng·h/mL in [3] (setting [10]); 62.6 ng·h/mL in data set [3] (setting [11]); 242 ng·h/mL in [3] (setting [12]); 648 ng·h/mL in data set [3] (setting [13]); 1580 ng·h/mL in data set [3] (setting [14]). Besides, the “AUC0–∞” value in data set [3] (setting [10]) is on record as 22.7 ng·h/mL; in [3] (setting [11]) it was 66.1 ng·h/mL; in [3] (setting [12]), 252 ng·h/mL; in data set [3] (setting [13]) it was 670 ng·h/mL; in data set [3] (setting [14]) it was 1690 ng·h/mL. The C max turned out to be 5.05 ng/mL in data set [3] (setting [10]); 14.3 ng/mL in [3] (setting [11]); 45.7 ng/mL in [3] (setting [12]); 175 ng/mL in data set [3] (setting [13]); 284 ng/mL in data set [3] (setting [14]). The T max is given as 1.00 h in data set [3] (setting [10]); 1.00 h in [3] (setting [11]); 0.500 h in data set [3] (setting [12]); 0.500 h in data set [3] (setting [13]); 2.00 h in data set [3] (setting [14]). Further, the “t ½,z” value in data set [3] (BXA in plasma, oral BXM 0.5 mg/kg, t½,4–10 h) came to 2.24 h; in data set [3] (BXA in plasma, oral BXM 1.5 mg/kg, t½,6–12 h), 2.56 h; in [3] (BXA in plasma, oral BXM 5 mg/kg, t½,6–12 h), 2.45 h; in data set [3] (BXA in plasma, oral BXM 15 mg/kg, t½,6–12 h) it was 2.26 h; in data set [3] (BXA in plasma, oral BXM 50 mg/kg, t½,6–12 h), 3.14 h. Besides, the “t½,z (half-life in mouse plasma)” value in data set [3] (BXA in plasma, oral baloxavir marboxil 0.5–50 mg/kg, range over doses) was 2.24 to 3.14 h. Moreover, the “plasma concentration versus dose” value in [4] is “increased dose proportionally from 0.125 to 8 mg/kg”. The “E max (estimate)” value in the data set on A/WSN/33 (H1N1) strain [5] (x = AUC0–24 (ng·h/mL)) is on record as 1.091; in the data set on A/WSN/33 (H1N1) strain [5] (x = C 24 (ng/mL)), 1.499; in the data set with A/WSN/33 (H1N1) strain [5] (x = C max (ng/mL)), 1.022; with A/WSN/33 (H1N1) strain [5] (x = C τ (ng/mL)), 1.554; in the data set with A/WSN/33 (H1N1) strain [5] (x = T >50 (h)), 1.913. Further, the figures for the “EC50 (estimate)” value with A/WSN/33 (H1N1) strain [5] (x = C 24), in the data set on A/WSN/33 (H1N1) strain [5] (x = C max) and in the data set with A/WSN/33 (H1N1) strain [5] (x = C τ) were 4.767 ng/mL (≈ 9.86 nM), 42.528 ng/mL (≈ 88 nM) and 4.108 ng/mL (≈ 8.5 nM), respectively. The “inhibitory values, type A more potent than type B virus strains” value is given as 4- to 5 fold in data set [6] and 6- to 12 fold in [7]. Further, the “half-life in plasma compared with that in mice” value in [8] is reported as > 10 fold.
Consider `COC(=O)OCOc1c2n(ccc1=O)N([C@@H]1c3ccccc3SCc3c1ccc(F)c3F)[C@@H]1COCCN1C2=O` [baloxavir marboxil], for which, in the data set with A/WSN/33 (H1N1) strain [1] (setting [15]), the “virus titres declined compared with oseltamivir phosphate 5 or 50 eq mg/kg, q12h” value was determined as 2 log10 TCID50/mL and the “virus titres declined compared with vehicle” value is given as > 3 log10 TCID50/mL. The “virus titres compared with the clinically equivalent or higher dose of oseltamivir phosphate” value with A/WSN/33 (H1N1) strain [1] (mouse, in vivo, po, 1.5 mg/kg) is reported as “significantly reduced virus titres”. In the data set on A/WSN/33 (H1N1) strain [1] (mouse, in vivo, po, 5 mg/kg), the “Lung virus titres versus each NAI or favipiravir” value is on record as “significantly lower”. Besides, in the data set with A/WSN/33 (H1N1) strain [1] (oral 15 mg/kg twice daily), the “decrease in virus titre compared with oseltamivir phosphate at 5 eq mg/kg” value (“decrease in virus titre” for short) amounted to 2.64 log10 TCID50/mL. Also, in the data set on B/Hong Kong/5/72, the “decrease in virus titre” value came to 0.97 log10 TCID50/mL. In addition, the “baloxavir marboxil in plasma” value in data set [3] (after oral baloxavir marboxil, data not shown) was “undetectable in almost all infected mice”. Moreover, in the data set with A/Hong Kong/8/68 (H3N2), the “decrease in virus titre” value is 2.16 log10 TCID50/mL. In addition, the “virus titre reduction in mice infected with the H1N1pdm09 strain” value in data set [9] is ≥ 100 fold. The “clearance of virus from the respiratory organs” value in the data set with influenza A virus is “did not clear the virus from the respiratory organs”. In the data set with influenza virus (setting [16]), the “greater viral load reduction than after oseltamivir phosphate” value is given as 2.0 log10 TCID50/mL and the “greater viral load reduction than after placebo” value is recorded as 3.5 log10 TCID50/mL. The Symptom resolution result in the data set on influenza virus (type A virus infections) is on record as “faster with baloxavir marboxil than placebo, but not oseltamivir phosphate”.
As to `CCOC(=O)C1=C[C@@H](OC(CC)CC)[C@H](NC(C)=O)[C@@H](N)C1` [oseltamivir phosphate, reference compound], the “reduction in virus titres compared with vehicle” value with A/WSN/33 (H1N1) strain [1] (mouse, in vivo) was 0.5–1 log10.
